This is an account of results in ChEMBL document CHEMBL4814013, “Scaffold repurposing of fendiline: Identification of potent KRAS plasma membrane localization inhibitors” (Eur J Med Chem, 2021).

In general, IC50 refers to the concentration that gives 50% inhibition.

The subject of one data set is BXPC-3. In words: Antiproliferative activity against human BXPC-3 cells expressing wild type KRAS assessed as reduction in cell growth incubated for 72 hrs by CyQuant proliferation assay. It is filed as functional, cell-based. Particulars: BXPC-3, 72 h. The gist of the method: (§1)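 Cells seeded in 96-well plates; after 24 h fresh growth medium with 0.1% DMSO vehicle or drug added (highest dose 30 µM for cancer lines), grown 72 h at 37 °C, 5% CO2. Live cell number measured by CyQUANT fluorescence. IC50 from three independent experiments. MEFs were isogenic lines carrying oncogenic BRAF or KRAS.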

Another data set has as its system Ishikawa. In words: Antiproliferative activity against human Ishikawa cells expressing wild type KRAS assessed as reduction in cell growth incubated for 72 hrs by CyQuant proliferation assay. Format: functional, cell-based. The gist of the method:
as §1

In a further data set the test system is SK-CO-1. In words: Antiproliferative activity against human SK-CO-1 cells expressing mutant KRAS assessed as reduction in cell growth incubated for 72 hrs by CyQuant proliferation assay. Format: functional, cell-based. Particulars: SK-CO-1, 72 h. A digest of the protocol:
as §1

For data set [1], the system named is MEF. As to the kind of experiment: Antiproliferative activity against mouse MEF cells expressing KRAS G12D mutant assessed as reduction in cell growth incubated for 72 hrs by CyQuant proliferation assay. It is filed as functional, cell-based. A digest of the protocol: as §1
Data set [2] can be described thus: Inhibition of ASM in dog MDCK cells co-expressing recombinant full length mGFP-tagged KRAS G12V mutant and mCherry-CAAX assessed as reduction in plasma membrane localization of KRAS mutant incubated for 48 hrs by confocal microscopic analysis. It is filed as cell membranes, Canis lupus familiaris. A digest of the protocol:
(§2)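 MDCK cells stably co-expressing mGFP-KRAS G12V or mGFP-LactC2 with mCherry-CAAX (HRAS 179–189 C181S/C184S) grown on coverslips in DMEM/10% FBS. Treated 48 h with 0.1% DMSO or graded drug, fixed in 4% paraformaldehyde, then quantitative confocal imaging. Mislocalization scored as the Manders fraction of mCherry-CAAX co-localizing with the GFP probe. IC50 and Emax from three independent experiments.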

The subject of data set [3] is MDCK. As to the kind of experiment: Inhibition of ASM in dog MDCK cells co-expressing recombinant full length GFP-tagged LactC2 and mCherry-CAAX assessed as reduction in plasma membrane localization of LactC2 incubated for 48 hrs by confocal microscopic analysis. Particulars: Canis lupus familiaris. Format: cell membranes. The gist of the method: as §2
Data set [4] deals with MDCK. In words: Inhibition of ASM in dog MDCK cells co-expressing recombinant full length mGFP-tagged KRAS G12V mutant and mCherry-CAAX assessed as reduction in plasma membrane localization of KRAS mutant incubated for 48 hrs by confocal microscopic analysis relative to control. It is filed as cell membranes. Particulars: Canis lupus familiaris. A digest of the protocol: as §2

Data set [5] in a line: Antiproliferative activity against human MOH cells expressing KRAS mutant assessed as reduction in cell growth incubated for 72 hrs by CyQuant proliferation assay. Format: functional, cell-based. A digest of the protocol: as §1
Data set [6] has as its system Mus musculus. As to the kind of experiment: In vivo inhibition of KRAS signaling in nu/nu mouse xenografted with human MIA PaCa-2 cells harboring KRAS mutation assessed as decrease in ERK phosphorylation in tumor at 1 to 5 mg/kg, ip administered once daily for 5 days with 2 days break by immunohistochemistry. Format: functional, organism-based. Particulars: dose 1-5 mg/kg, time 5.0 day. A digest of the protocol:
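Paraffin tumor sections of 4–5 µm were deparaffinized and given heat antigen retrieval in 10 mM sodium citrate. Endogenous peroxidase was quenched and sections blocked in 2.5% normal goat serum. Primary antibody (pERK or cleaved caspase 3) applied overnight at 4 °C, biotinylated secondary 1:250 for 45 min at rt, then ABC reagent 30 min and DAB development. Rabbit IgG served as control.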
(A xenograft is tissue or cells of one species grown in another, often human tumour cells in immunodeficient mice.)

The next data set has as its system Caenorhabditis elegans. In words: In vivo inhibition of KRAS signaling in Caenorhabditis elegans lin-1 L1 harboring let60 […] mutant assessed as reduction in multi-vulva phenotype measured after 4 to 5 days culturing in buffer containing Escherichia coli OP50 by DIC/Nomarski microscopic analysis. Format: functional, organism-based. Particulars: dose 0.1-30 µM, time 4-5 day. The gist of the method: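 let-60 (n1046) or lin-1 L1 larvae cultured in M9 buffer with E. coli OP50 plus DMSO vehicle or compound at 0.1, 0.3, 1, 3, 10 or 30 µM. After 4–5 days, adults were scored for multi-vulva by DIC/Nomarski microscopy.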

Data set [7] relates to Mus musculus. In words: In vivo inhibition of Ca2+ channel in nu/nu mouse xenografted with human MIA PaCa-2 cells harboring KRAS mutation assessed as blood vessel dialation in tumor at 1 to 5 mg/kg, ip administered once daily for 5 days with 2 days break by immunostaining. Particulars: dose 1-5 mg/kg, time 5.0 day. It is filed as functional, organism-based.
Data set [8] has as its target T1, Sphingomyelin phosphodiesterase (Homo sapiens) (UniProt P17405).
T1 sequence (whole entry): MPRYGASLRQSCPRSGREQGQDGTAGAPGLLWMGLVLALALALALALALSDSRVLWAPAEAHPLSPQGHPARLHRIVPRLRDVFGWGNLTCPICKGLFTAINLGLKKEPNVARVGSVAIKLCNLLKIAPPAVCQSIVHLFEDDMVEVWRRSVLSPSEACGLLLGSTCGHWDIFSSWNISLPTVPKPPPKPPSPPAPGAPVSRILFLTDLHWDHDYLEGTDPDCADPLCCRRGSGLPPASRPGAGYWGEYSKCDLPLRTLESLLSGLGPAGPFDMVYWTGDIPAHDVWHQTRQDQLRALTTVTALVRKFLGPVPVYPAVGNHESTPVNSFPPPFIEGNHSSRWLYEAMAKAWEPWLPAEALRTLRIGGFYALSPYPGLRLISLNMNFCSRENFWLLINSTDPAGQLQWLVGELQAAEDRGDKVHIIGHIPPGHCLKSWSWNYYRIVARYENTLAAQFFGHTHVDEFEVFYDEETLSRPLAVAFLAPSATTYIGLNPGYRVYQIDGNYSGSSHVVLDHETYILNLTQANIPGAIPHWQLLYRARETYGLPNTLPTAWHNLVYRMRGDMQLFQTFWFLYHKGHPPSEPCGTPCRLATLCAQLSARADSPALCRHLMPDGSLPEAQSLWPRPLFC
As to the kind of experiment: Inhibition of human GFP-tagged ASM expressed in dog MDCK cells using sphingomyelin as substrate at 5 uM incubated for 48 hrs by Amplex Red dye based fluorescence analysis. It is filed as cell-based. A digest of the protocol: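 MDCK cells stably expressing human SMPD1-GFP treated 48 h at 5 µM. Whole-cell lysate, made without DTT, mixed with 50 mM sodium acetate pH 5.0 plus sphingomyelin and held 1 h at 37 °C. pH then raised to 7.4 with Amplex Red mix (100 µM Amplex Red, 2 U/mL HRP, 0.2 U/mL choline oxidase, 8 U/mL alkaline phosphatase, 100 mM Tris pH 8.0), 60 min at 37 °C. Fluorescence read at Ex 540/Em 590 nm. Controls: 0.1 U/mL SMase (positive), buffer alone (negative).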

Another data set concerns NCI-H1975. In words: Antiproliferative activity against human NCI-H1975 cells expressing wild type KRAS assessed as reduction in cell growth incubated for 72 hrs by CyQuant proliferation assay. Format: functional, cell-based. Particulars: NCI-H1975, 72 h. The gist of the method:
as §1

The nature of data set [9]: Toxicity in nu/nu mouse xenografted with human MIA PaCa-2 cells assessed as effect on body weight at 1 to 5 mg/kg, ip administered once daily for 5 days with 2 days break. Particulars: in vivo, 120 h, dose 1-5 mg/kg, time 5 day. Format: organism-based.
Data set [10] concerns MEF. In words: Antiproliferative activity against mouse MEF cells expressing KRAS G12V mutant assessed as reduction in cell growth incubated for 72 hrs by CyQuant proliferation assay. It is filed as functional, cell-based. The gist of the method: as §1
The test system of data set [11] is MDCK. In words: Cytotoxicity against dog MDCK cells at 30 uM. Format: functional, cell-based. Particulars: Canis lupus familiaris.
The next data set has as its system KLE. As to the kind of experiment: Antiproliferative activity against human KLE cells expressing wild type KRAS assessed as reduction in cell growth upto 30 uM incubated for 72 hrs by CyQuant proliferation assay. Format: functional, cell-based. Particulars: dose microM <=30, time 72.0 hrs. The gist of the method: as §1

The source made the active and inactive calls. No cut-off for these calls is given here. A value given as a limit tells only on which side of the number the result lay.

`COc1ccc([C@@H](C)N(CC=C(c2ccccc2)c2ccccc2)CCN2CCCC2)cc1`: the IC50 with BXPC-3 came out at 5.5 µM; with Ishikawa it was 17.3 µM; with SK-CO-1 it was 3 µM; in the data set with MEF [1], 3.9 µM; in data set [2] it was 0.3 µM; in data set [5] it was 3.6 µM. The IC50 with NCI-H1975 is above 30 µM; with MEF [10] it was 2.6 µM. Also, the inhibition result (in the data set with MDCK [3]; in the data set with Mus musculus [6]; in data set [8]) was “Active” throughout. In the data set with MDCK [4], the Emax turned out to be 0.85. For the same compound, the inhibition entry with Caenorhabditis elegans is “Dose-Dependent Effect”. Besides, the inhibition entry in the data set with Mus musculus [7] was “inactive”. The Activity entry in data set [9] is listed as “Non-Toxic”. The result in the data set on MDCK [11] was Active. Further, in the data set with KLE, the outcome was inactive.
For the compound `COc1ccc([C@@H](C)N(CC=C(c2ccccc2)c2ccccc2)CCCN2CCN(C)CC2)cc1`, the half-maximal inhibitory concentration (IC50) in the data set with BXPC-3 was determined as 5.3 µM; in the data set with Ishikawa it was 11 µM; in the data set with SK-CO-1, 3.5 µM; with MEF [1], 2.4 µM; in data set [2], 0.02 µM; in data set [5], 3.8 µM. Besides, the IC50 with NCI-H1975 is above 30 µM; with MEF [10], 2.9 µM. For the same compound, the inhibition entry (with MDCK [3]; in the data set with Mus musculus [6]; in data set [8]) was “Active” in each case. In the data set on MDCK [4], the Emax was 0.81. Besides, the inhibition result in the data set on Caenorhabditis elegans is “Dose-Dependent Effect”. Further, the inhibition entry in the data set on Mus musculus [7] was “inactive”. The Activity result in [9] is reported as “Non-Toxic”. For the same compound, the outcome in the data set with MDCK [11] was Active. Further, the outcome in the data set on KLE was inactive.
